Assay results gathered from unrelated publications.
Each line is one published result; the experiments were not run side by side.
Target: Calcium/calmodulin-dependent protein kinase type II subunit delta (CAMK2D, Homo sapiens, UniProt Q13557)

Cn1cc(-c2cccc(N3CCc4c(sc5c4CC(C)(C)C5)C3=O)c2CO)cc(Nc2ccncn2)c1=O
inhibition (enzyme activity, inhibitor; 1 µM): 3%

Cc1nn(C)cc1-c1nc2c(N3CCN(Cc4ccc(Cl)cc4)CC3)c(Cl)cnc2[nH]1
remaining binding (binding, competition with immobilised ligand; 1 µM): 94%

Nc1ncc(-c2nc(N3CCOCC3)nc(N3CCOCC3)n2)c(C(F)F)n1
remaining binding (binding, competition with immobilised ligand; 10 µM): 66%

Cn1cncc1[C@@](O)(COc1ccc(C#N)cc1-c1ccc(OC(F)(F)F)cc1)c1ccc(C#N)cc1
remaining binding (cell-free assay, competition with immobilised ligand; 1 µM): 95%

CC(C)(C)c1cc(C=C(C#N)C#N)cc(Br)c1O
remaining activity (enzyme activity, inhibitor; 0.5 µM): 96%

COc1ncccc1-c1cnn2ccc(N3CCN(C(=O)OC(C)C)CC3)nc12
remaining binding (binding, competition with immobilised ligand; 1 µM): 83%

O=c1[nH]c2ccccc2n1C1CCN(Cc2ccc(-c3[nH]c4cc5ncnc5cc4nc3-c3ccccc3)cc2)CC1
remaining signal (cell-free assay; 0.5 µM): 97.7%

Cn1cc(-c2cc(F)cc(N3CCn4c(cc5c4CCCC5)C3=O)c2CO)cc(Nc2ccc(N3CCN(C4COC4)CC3)cn2)c1=O
inhibition (enzyme activity, inhibitor; 0.1 µM): 11%
